Assays:
Mus musculus [1] = test: Suppressive blood schizonticidal antimalarial activity evaluated in the trophozoite-induced Plasmodium berghei infection in mice (Mus musculus) at a dose 320 mg/kg given as no. of toxic deaths; format: functional
In short: (§1)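 Rane Laboratory mouse test with blood-induced P. berghei infection, five mice per group. Toxic deaths are deaths occurring before the 6th day postinfection.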

Mus musculus [2] = test: Suppressive blood schizonticidal antimalarial activity evaluated in the trophozoite-induced Plasmodium berghei infection in mice (Mus musculus) at a dose 40 mg/kg; format: functional; parameters: unit not given beside the values
In short: (§2)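 Run at the Rane Laboratory in mice infected with blood-induced P. berghei, five animals per group. Activity is the increase in mean survival time over untreated infected controls. A compound counts as active when treated-group MST is more than twice the control MST. Cures are mice surviving at 60 days postinfection.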

Plasmodium berghei [3] = test: Blood schizonticidal antimalarial activity in the trophozoite-induced Plasmodium berghei infection in mice (Mus musculus) at 20 mg/kg; format: functional; parameters: unit not given beside the values; in short: as §2
Plasmodium cynomolgi [4] = test: Cures in Plasmodium cynomolgi infected Rhesus monkeys (Macaca mulatta) on 0.125 mg/kg/day dose; format: functional
Mus musculus [5] = test: Suppressive blood schizonticidal antimalarial activity evaluated in the trophozoite-induced Plasmodium berghei infection in mice (Mus musculus) at a dose 160 mg/kg given as no. of toxic deaths; format: functional; in short: as §1
Plasmodium berghei [6] = test: Suppressive blood schizonticidal antimalarial activity evaluated in the trophozoite-induced Plasmodium berghei infection in mice (Mus musculus) at a dose 640 mg/kg given as number of toxic deaths; format: toxicity, organism-based; parameters: dose 640 mg/kg; conditions: in vivo; in short: as §1
Plasmodium cynomolgi [7] = test: Cures in Plasmodium cynomolgi infected Rhesus monkeys (Macaca mulatta) on 0.25 mg/kg/day dose; format: functional
Mus musculus [8] = test: Suppressive blood schizonticidal antimalarial activity evaluated in the trophozoite-induced Plasmodium berghei infection in mice (Mus musculus) at a dose 80 mg/kg; format: functional; parameters: unit not given beside the values; in short: as §2
Plasmodium cynomolgi [9] = test: Cures in Plasmodium cynomolgi infected Rhesus monkeys (Macaca mulatta) on 0.5 mg/kg/day; format: functional
Mus musculus [10] = test: Suppressive blood schizonticidal antimalarial activity evaluated in the trophozoite-induced Plasmodium berghei infection in mice (Mus musculus) at a dose 320 mg/kg given as number of cures; format: functional
In short: (§3)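 Run at the Rane Laboratory with blood-induced P. berghei infections in mice, five animals per group. A cure is a mouse surviving to 60 days postinfection. Deaths before day 6 are recorded separately as toxic deaths. Activity is scored from the increase in mean survival time over untreated controls, and counts as active when treated MST is more than twice control MST.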

Mus musculus [11] = test: Suppressive blood schizonticidal antimalarial activity evaluated in the trophozoite-induced Plasmodium berghei infection in mice (Mus musculus) at a dose 160 mg/kg given as no. of cures; format: functional; in short: as §3
Plasmodium berghei [12] = test: Blood schizonticidal activity in trophozoite-induced Plasmodium berghei infected mice (Mus musculus) at 40 mg/kg; numbers cured; format: functional; in short: as §3
Plasmodium cynomolgi [13] = test: Cures in Plasmodium cynomolgi infected Rhesus monkeys (Macaca mulatta) on 1 mg/kg/day after 7 days; cured 0 of 1; format: functional
Mus musculus [14] = test: Suppressive blood schizonticidal antimalarial activity evaluated in the trophozoite-induced Plasmodium berghei infection in mice (Mus musculus) at a dose 640 mg/kg given as no. of cures; format: functional; in short: as §3
Mus musculus [15] = test: Suppressive blood schizonticidal antimalarial activity evaluated in the trophozoite-induced Plasmodium berghei infection in mice (Mus musculus) at a dose 10 mg/kg; format: functional; in short: as §2
Plasmodium cynomolgi [16] = test: Cures in Plasmodium cynomolgi infected Rhesus monkeys (Macaca mulatta) on 3.16 mg/kg/day after 7 days; cured 2 of 2; format: functional
Mus musculus [17] = test: Suppressive blood schizonticidal antimalarial activity evaluated in the trophozoite-induced Plasmodium berghei infection in mice (Mus musculus) at a dose 80 mg/kg given as no. of cures; format: functional; in short: as §3
Plasmodium cynomolgi [18] = test: Cures in Plasmodium cynomolgi infected Rhesus monkeys (Macaca mulatta) on 10.0 mg/kg/day after 7 days; cured 1 of 1; format: functional
Plasmodium cynomolgi [19] = test: Cures in Plasmodium cynomolgi infected Rhesus monkeys (Macaca mulatta) on 1 mg/kg/day after 7 days; cured 2 of 2; format: functional
Plasmodium cynomolgi [20] = test: Cures in Plasmodium cynomolgi infected Rhesus monkeys (Macaca mulatta) on 0.316 mg/kg/day after 7 days; cured 0 of 3; format: functional
Plasmodium cynomolgi [21] = test: Cures in Plasmodium cynomolgi infected Rhesus monkeys (Macaca mulatta) on 0.1 mg/kg/day after 7 days; cured 1 of 2; format: functional
Mus musculus [22] = test: Suppressive blood schizonticidal antimalarial activity evaluated in the trophozoite-induced Plasmodium berghei infection in mice (Mus musculus) at a dose 20 mg/kg given as no. of cures; format: functional; in short: as §3
Plasmodium cynomolgi [23] = test: Cures in Plasmodium cynomolgi infected Rhesus monkeys (Macaca mulatta) on 3.16 mg/kg/day after 7 days; cured 0 of 1; format: functional
Mus musculus [24] = test: Suppressive blood schizonticidal antimalarial activity evaluated in the trophozoite-induced Plasmodium berghei infection in mice (Mus musculus) at a dose 5 mg/kg; format: functional; parameters: unit not given beside the values; in short: as §2
Mus musculus [25] = test: Suppressive blood schizonticidal antimalarial activity evaluated in the trophozoite-induced Plasmodium berghei infection in mice (Mus musculus) at a dose 80 mg/kg given as no. of toxic deaths; format: functional; in short: as §1
Plasmodium cynomolgi [26] = test: Cures in Plasmodium cynomolgi infected Rhesus monkeys (Macaca mulatta) on 0.316 mg/kg/day after 7 days; cured 2 of 3; format: functional
Mus musculus [27] = test: Suppressive blood schizonticidal antimalarial activity evaluated in the trophozoite-induced Plasmodium berghei infection in mice (Mus musculus) at a dose 10 mg/kg given as no. of cures; format: functional; in short: as §3
Plasmodium cynomolgi [28] = test: Cures in Plasmodium cynomolgi infected Rhesus monkeys (Macaca mulatta) on 1 mg/kg/day after 7 days; cured 1 of 1; format: functional
Plasmodium cynomolgi [29] = test: Radical curative antimalarial activity against Plasmodium cynomolgi infected Rhesus monkeys (Macaca mulatta) after 7 days at 0.1 mg/kg/day dose; cured 2 of 4; format: functional
Plasmodium cynomolgi [30] = test: Cures in Plasmodium cynomolgi infected Rhesus monkeys (Macaca mulatta) on 0.316 mg/kg/day after 7 days; cured 1 of 1; format: functional
Plasmodium cynomolgi [31] = test: Cures in Plasmodium cynomolgi infected Rhesus monkeys (Macaca mulatta) on 0.1 mg/kg/day after 7 days (x7); cured 0 of 2; format: functional
Mus musculus [32] = test: Suppressive blood schizonticidal antimalarial activity evaluated in the trophozoite-induced Plasmodium berghei infection in mice (Mus musculus) at a dose 5 mg/kg given as no. of cures; format: functional; in short: as §3
Mus musculus [33] = test: Suppressive blood schizonticidal antimalarial activity evaluated in the trophozoite-induced Plasmodium berghei infection in mice (Mus musculus) at a dose 2.5 mg/kg given as number of cures; format: functional; in short: as §3
Plasmodium cynomolgi [34] = test: Cures in Plasmodium cynomolgi infected Rhesus monkeys (Macaca mulatta) on 0.1 mg/kg/day after 7 days; cured 3 of 4; format: functional
In short: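 Radical curative test run by the SEATO Medical Research Laboratory, Bangkok, in rhesus monkeys with sporozoite-induced P. cynomolgi infection. Cures are recorded as the number cured out of the number treated.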

SMILES | Toxic deaths (Mus musculus [1]) | Delta MST (Plasmodium berghei [3]) | Toxic deaths (Mus musculus [5]) | Toxic deaths (Plasmodium berghei [6]) | Delta MST (Mus musculus [8]) | Cures (Mus musculus [11]) | Cures (Plasmodium berghei [12]) | Cures/no. of animals (Plasmodium cynomolgi [13]) | Delta MST (Mus musculus [15]) | Cures (Mus musculus [22]) | other results
COc1cc(NC(C)CCCN)c2nccc(C)c2c1OC (stereo unspecified) | 4 | 5.7 | 1 | 5 | 8.9 |  |  |  |  |  | Delta MST (Mus musculus [2]): 7.1; Cures (Plasmodium cynomolgi [4]): 11; Cures (Plasmodium cynomolgi [7]): 3; Cures (Plasmodium cynomolgi [9]): 1
CCCCCCCCCCCOc1c(OC)cc(NC(C)CCCN)c2nccc(C)c12 (stereo unspecified) |  | 1 |  |  |  | 5 | 1 | 0 | 3.7 |  | Cures (Mus musculus [10]): 5; Cures (Mus musculus [14]): 5; Cures/no. of animals (Plasmodium cynomolgi [16]): 2; Cures (Mus musculus [17]): 2; Cures/no. of animals (Plasmodium cynomolgi [18]): 1
COc1cc(NC(C)CCCN)c2nccc(C)c2c1OCCCCCCCCOc1ccccc1 (stereo unspecified) | 2 | 3 |  | 1 | 4.4 | 3 |  |  | 0.6 |  | Cures/no. of animals (Plasmodium cynomolgi [19]): 2; Delta MST (Mus musculus [2]): 9.4; Cures/no. of animals (Plasmodium cynomolgi [20]): 0; Cures/no. of animals (Plasmodium cynomolgi [21]): 1
CCCCCCCCCCOc1c(OC)cc(NC(C)CCCN)c2nccc(C)c12 (stereo unspecified) |  |  |  |  |  | 4 | 3 | 0 | 1.8 | 2 | Cures (Mus musculus [10]): 5; Cures (Mus musculus [14]): 4; Cures/no. of animals (Plasmodium cynomolgi [23]): 0; Cures (Mus musculus [17]): 4; Cures/no. of animals (Plasmodium cynomolgi [18]): 1
CCCCCCOc1c(OC)cc(NC(C)CCCN)c2nc(C)cc(C)c12 (stereo unspecified) | 5 |  | 5 | 5 |  |  | 5 |  |  | 2 | Delta MST (Mus musculus [24]): 7.3; Toxic deaths (Mus musculus [25]): 5; Cures/no. of animals (Plasmodium cynomolgi [26]): 2; Cures (Mus musculus [27]): 1; Cures/no. of animals (Plasmodium cynomolgi [28]): 1; Cures/no. of animals (Plasmodium cynomolgi [29]): 2
CCCCCCOc1c(OC)cc(NC(C)CCCN)c2nc(C)ccc12 (stereo unspecified) | 3 | 6 |  | 3 | 11.4 | 3 | 1 | 0 | 2.7 |  | Cures/no. of animals (Plasmodium cynomolgi [30]): 1; Cures/no. of animals (Plasmodium cynomolgi [31]): 0
CCCCCOc1c(OC)cc(NC(C)CCCN)c2nccc(C)c12 (stereo unspecified) | 5 |  | 4 | 5 |  |  | 1 |  |  | 4 | Cures/no. of animals (Plasmodium cynomolgi [19]): 2; Cures (Mus musculus [32]): 5; Toxic deaths (Mus musculus [25]): 2; Cures (Mus musculus [33]): 2; Cures (Mus musculus [27]): 5; Cures/no. of animals (Plasmodium cynomolgi [34]): 3

From ChEMBL document CHEMBL1123779, “Modifications of primaquine as antimalarials. 4. 5-Alkoxy derivatives of primaquine” (J Med Chem, 1987)
